Calls of active or inactive are those of the source. The rule behind the calls is not given here.
Key:
[1] = target: T1, Sodium/glucose cotransporter 2 (Homo sapiens, UniProt P31639); assay: Inhibition of human SGLT2 expressed in CHO cells assessed as [14C]AMG uptake after 45 mins; format: cell-based
T1 sequence (P31639 whole entry): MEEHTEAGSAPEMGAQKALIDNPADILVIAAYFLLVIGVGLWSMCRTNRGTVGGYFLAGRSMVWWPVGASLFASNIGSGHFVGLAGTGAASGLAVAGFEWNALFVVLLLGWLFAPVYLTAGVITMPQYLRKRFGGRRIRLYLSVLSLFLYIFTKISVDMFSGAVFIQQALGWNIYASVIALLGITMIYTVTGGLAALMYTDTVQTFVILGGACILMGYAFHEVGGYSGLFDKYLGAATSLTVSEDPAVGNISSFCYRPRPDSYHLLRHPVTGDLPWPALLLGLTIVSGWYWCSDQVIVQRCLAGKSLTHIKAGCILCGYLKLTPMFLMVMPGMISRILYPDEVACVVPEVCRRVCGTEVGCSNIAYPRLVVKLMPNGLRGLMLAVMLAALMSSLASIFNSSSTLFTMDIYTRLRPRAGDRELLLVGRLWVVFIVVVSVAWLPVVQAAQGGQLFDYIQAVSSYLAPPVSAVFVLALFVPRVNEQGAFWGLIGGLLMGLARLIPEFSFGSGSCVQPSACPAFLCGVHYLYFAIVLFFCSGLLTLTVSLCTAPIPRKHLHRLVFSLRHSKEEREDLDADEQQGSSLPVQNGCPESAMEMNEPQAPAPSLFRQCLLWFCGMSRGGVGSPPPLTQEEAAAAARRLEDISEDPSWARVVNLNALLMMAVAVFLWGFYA
Summary of the method: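 Cells incubated 45 min in reaction buffer with compound plus 1 mM AMG containing [14C]AMG; uptake read as radioactivity in cell lysates. IC50 from four-parameter logistic curve fit; means of multiple independent experiments, with phlorizin and reference standard included in every run.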

Mus musculus = assay: Antidiabetic activity in db/db mouse assessed as reduction of blood glucose level at 100 mg/kg, po after 8 hrs by hexokinase method; format: functional, organism-based; design: dose 100 mg/kg
Summary of the method: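 Male db/db mice on regular chow; single oral gavage dose of 100 mg/kg as homogeneous suspension in 0.5% carboxymethylcellulose sodium. Blood sampled before dosing and at 1, 2, 4, 6, 8, 10 and 24 h; glucose measured by hexokinase method.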

Row | Structure (SMILES) | IC50 [1] [µM] | Activity (Mus musculus)
1 | OC[C@H]1C[C@@H](Oc2ccccc2Cc2ccc(Cl)cc2)[C@H](O)[C@@H](O)[C@@H]1O | 0.15 | –
2 | CCOc1ccc(Cc2ccccc2O[C@@H]2C[C@H](CO)[C@@H](O)[C@H](O)[C@H]2O)cc1 | 0.11 | –
3 | CC(C)c1ccc(Cc2ccccc2O[C@@H]2C[C@H](CO)[C@@H](O)[C@H](O)[C@H]2O)cc1 | 0.15 | –
4 | OC[C@H]1C[C@@H](Oc2ccccc2Cc2ccc(F)cc2)[C@H](O)[C@@H](O)[C@@H]1O | 0.63 | –
5 | CCOC(=O)OC[C@H]1O[C@@H](Oc2ccccc2Cc2ccc(OC)cc2)[C@H](O)[C@@H](O)[C@@H]1O [SERGLIFLOZIN ETABONATE] | 0.26 | Active
6 | OC[C@H]1C[C@@H](Oc2ccccc2Cc2ccccc2)[C@H](O)[C@@H](O)[C@@H]1O | 0.69 | –
7 | OC[C@H]1C[C@@H](Oc2ccccc2Cc2ccc(O)cc2)[C@H](O)[C@@H](O)[C@@H]1O | 0.29 | –
8 | CCCc1ccc(Cc2ccccc2O[C@@H]2C[C@H](CO)[C@@H](O)[C@H](O)[C@H]2O)cc1 | 0.12 | –
9 | OC[C@H]1C[C@@H](Oc2ccccc2Cc2ccc(C(F)(F)F)cc2)[C@H](O)[C@@H](O)[C@@H]1O | 0.12 | –
10 | Cc1ccc(Cc2ccccc2O[C@@H]2C[C@H](CO)[C@@H](O)[C@H](O)[C@H]2O)cc1 | 0.059 | –

Stronger by IC50 [1], values ahead:

Row | IC50 [1] [µM] | Structure (SMILES) | Activity (Mus musculus)
11 | 0.0048 | COc1ccc(Cc2ccccc2O[C@@H]2O[C@H](CO)[C@@H](O)[C@H](O)[C@H]2O)cc1 [SERGLIFLOZIN A] | –
12 | 0.042 | COc1ccc(Cc2ccccc2O[C@@H]2C[C@H](CO)[C@@H](O)[C@H](O)[C@H]2O)cc1 | Active
13 | 0.011 | OC[C@H]1C[C@@H](Oc2ccccc2Cc2ccc(C3CC3)cc2)[C@H](O)[C@@H](O)[C@@H]1O | –
14 | 0.019 | CSc1ccc(Cc2ccccc2O[C@@H]2C[C@H](CO)[C@@H](O)[C@H](O)[C@H]2O)cc1 | –
15 | 0.028 | CCc1ccc(Cc2ccccc2O[C@@H]2C[C@H](CO)[C@@H](O)[C@H](O)[C@H]2O)cc1 | –
16 | 0.029 | C=Cc1ccc(Cc2ccccc2O[C@@H]2C[C@H](CO)[C@@H](O)[C@H](O)[C@H]2O)cc1 | –
